# Compound activity: PubChem BioAssay, several laboratories
# In the library only some 1.3% were active in any assay of this set; here they are far more common.
# Keap1 Nrf2 FP: Keap1-Nrf2 (human) interaction inhibition | AID 504523 | 340,000 tested, 0.15% active | inhibition, % at 9.4 µM | Keap1 Kelch-Nrf2 peptide fluorescence polarization, 1536-well | Q14145; in the data active means inhibition above about 12%;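 further: human Keap1 Kelch domain with fluorescein labeled Nrf2 9mer peptide probe; higher means more block of Keap1 binding to Nrf2 peptide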
# Target sequence (Q14145 whole entry, looked up, the tested form may be a part): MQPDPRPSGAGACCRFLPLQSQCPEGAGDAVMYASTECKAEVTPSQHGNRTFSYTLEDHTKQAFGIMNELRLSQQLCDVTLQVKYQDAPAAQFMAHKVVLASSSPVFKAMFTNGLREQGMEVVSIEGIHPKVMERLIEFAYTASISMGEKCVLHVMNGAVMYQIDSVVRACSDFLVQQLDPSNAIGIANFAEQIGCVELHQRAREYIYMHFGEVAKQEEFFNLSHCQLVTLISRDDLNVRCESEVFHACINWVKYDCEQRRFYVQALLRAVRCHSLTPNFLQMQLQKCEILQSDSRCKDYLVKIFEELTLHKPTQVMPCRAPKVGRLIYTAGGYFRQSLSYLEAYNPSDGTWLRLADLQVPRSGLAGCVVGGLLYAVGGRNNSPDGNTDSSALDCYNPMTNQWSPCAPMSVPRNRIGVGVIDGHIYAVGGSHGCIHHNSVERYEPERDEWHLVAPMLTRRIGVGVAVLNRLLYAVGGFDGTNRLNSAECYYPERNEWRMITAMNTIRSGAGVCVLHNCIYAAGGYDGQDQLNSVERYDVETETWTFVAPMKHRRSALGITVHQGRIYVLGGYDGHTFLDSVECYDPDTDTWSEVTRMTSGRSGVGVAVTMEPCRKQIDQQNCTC
# RTF Ca sens act: cardiac RTF calcium sensitization; 340,000 tested, 0.24% active; IANBD-labeled TnC RTF fluorescence at EC20 calcium; 0% EC20 calcium, 100% full calcium; P19429+P45379; activation, % at 7.2 µM;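 active means activation above the mean over all tested compounds plus 3 SD, cut at about 30% in these data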;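 further: rise in fluorescence read as greater calcium sensitivity of cardiac thin filaments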
# CAL PDZ FP-1: blocks peptide binding to the human CAL PDZ domain; Q9HD26; inhibition, % at 24.9 µM; purified CAL PDZ, TMR-peptide fluorescence polarization, 1 h; 300,000 tested, 0.92% active;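 active means mean inhibition of at least 30% with at least half of replicates also reaching 30%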
# LANA DNA inh: inhibitors of KSHV LANA C-terminal domain DNA binding. 340,000 tested, 0.078% active. MBP-C-LANA/FAM-LBS DNA binding, fluorescence polarization. inhibition, % at 9 µM;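 active means highest replicate inhibition at or above 60% at 9 µM, even if other replicates fall short; inactive means all replicates below 60% inhibition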
# RTF Ca sens inh: cardiac RTF calcium desensitization. P19429+P45379. IANBD-labeled cardiac RTF, Ca2+ fluorescence. inhibition, % at 7.15 µM. 340,000 tested, 0.12% active;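 active means inhibition above the mean inhibition of all tested compounds plus 3 SD, cut at about 17% in these data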;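 further: assay run at fixed EC70 calcium of 1.6 mM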
# CAL PDZ FP-2: inhibitors of human CAL PDZ peptide binding; Q9HD26; purified CAL PDZ, TMR-peptide fluorescence polarization, 1 h; inhibition, % at 20 µM; 330,000 tested, 0.02% active;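 active means highest replicate inhibition of at least 40%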
#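 Assay system – tagged CAL PDZ protein CerCALP, purified · Timing – 1 h at RT · Compound – single point, 20 µM · Measured by – fluorescence polarization from S- and P-plane intensities, G-factor corrected · Evaluation – inhibition from polarization loss · Probe or stimulus – TMR reporter peptide T*-PRC34 · Buffer or medium – pH 7.4 phosphate-saline buffer, reducing agent, detergent, IgG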
# A number is an active result; . = inactive; / = not tested or not shown.
SMILES,Keap1 Nrf2 FP,RTF Ca sens act,CAL PDZ FP-1,LANA DNA inh,RTF Ca sens inh,CAL PDZ FP-2
N#C/C(=C/c1ccc(-c2ccc(S(N)(=O)=O)cc2)o1)c1nc2ccccc2s1,.,347,.,.,.,.
CC1CN(CCCCOc2ccc(C(C)C)cc2)CC(C)O1 (centres undefined),.,.,.,.,.,.
COc1ccccc1OCCSc1nc2ccccc2n1CC(N)=O,.,.,58.8,.,.,/
O=C(O)c1cc(NC(=O)c2cccc(N3C(=O)c4ccccc4C3=O)c2)cc(C(=O)O)c1,.,.,.,.,.,.
O=C(COc1ccc(F)cc1Br)N1CCN(c2ncccn2)CC1,.,.,.,.,.,.
COc1ccccc1-n1c(=S)[nH]c2c(sc(=S)n2-c2ccccc2C)c1=O,.,.,74.8,.,.,.
O=C(O)C1CC=CCC1C(=O)NC12CC3CC(CC(C3)C1)C2 (centres undefined),.,.,67,.,.,.
O=C(CN1C(=O)NC2(CCCCC2)C1=O)N1CCN(S(=O)(=O)c2ccc(F)cc2)CC1,.,.,.,.,.,.
CC(=O)Nc1c(Cl)cc2c(c1Cl)Cc1cc(C#N)ccc1-2,.,.,.,.,.,.
CCn1c(O)c(/C=N/N=C/c2ccccc2)c2ccc(C3=NNC(=O)CC3)cc21,.,36,/,.,.,.
Cc1ccc(N=C2NC(=O)/C(=C/c3cn(C)c4ccccc34)S2)cc1C,.,69.2,.,.,.,.
CC1CCN(C(=O)COc2ccc3ccccc3c2Br)CC1,.,.,.,.,.,.
CCN(CC)S(=O)(=O)c1ccc(N2CCOCC2)c(NC(=O)c2cccc3ccccc23)c1,.,.,.,.,.,.
CCC(C)c1ccc(N(CC(=O)NC(C)(C)C)C(=O)CNC(=O)c2cccs2)cc1 (centres undefined),.,.,32,.,.,.
Cc1c(C(C)CCCO)oc(=O)c2c1Oc1c(C)c(C(C)C[C@H](C)O)oc(=O)c1C2 (some centres undefined),.,.,.,.,.,.
O=C1OC(CO)CN1Cc1ccccc1 (centres undefined),.,.,58,.,.,/
CN(C)c1ccc(N2C(=NC(=O)C3CCCO3)SC3CS(=O)(=O)CC32)cc1 (centres undefined),.,.,.,.,.,.
Cc1cc(C)n(C(=O)c2cccc(S(=O)(=O)N3CCOCC3)c2)n1,.,.,64,.,.,.
Cc1c(C(=O)Oc2cccc3cccnc23)oc2ccccc12,.,.,39.4,.,.,.
COc1cc(/C=N/NC(=O)c2ccc(CN3C(=O)c4cccc5cccc3c45)cc2)cc(OC)c1O,.,.,50,.,.,.
CCCCOc1ccc(NC(=O)Nc2nnc(C)s2)cc1,.,.,60.2,.,.,.
CN(CC(=O)Nc1cc(Cl)ccc1C#N)C1CCS(=O)(=O)C1 (centres undefined),.,.,85,.,.,.
Cc1ccc(CNC(=O)C(c2ccccc2)c2ccccc2)cc1,.,.,94,.,.,.
CC(=O)c1ccc(NC(=O)Cn2cnc(S(=O)(=O)N3CCCC3)c2)cc1,.,.,44.4,.,.,.
Cc1c(CN2CCCC(C)C2)c(O)n(CCO)c(=O)c1C#N (centres undefined),.,35,.,.,.,.
SMILES,Keap1 Nrf2 FP,RTF Ca sens act,CAL PDZ FP-1,LANA DNA inh,RTF Ca sens inh,CAL PDZ FP-2
COc1ccc(CCC(=O)NNC(=O)c2ccccn2)cc1OC,.,.,98,.,.,.
O=C(OCc1ccccc1C(F)(F)F)c1ccc(Br)c(S(=O)(=O)N2CCOCC2)c1,.,.,.,.,.,.
Cc1ccc(NC(=O)CSc2nc3nc(C)cc(C)c3c(=O)[nH]2)cc1,.,.,37,.,.,/
CCOC(=O)C1CCCN(C(=O)CCCn2c(=O)c3cccn3c3cccnc32)C1 (centres undefined),.,.,.,.,.,.
C=CCOc1ccccc1CN1CCC(n2nccc2NC(=O)C2CC2)CC1,.,.,.,.,.,.
CCn1cc(/C=C/c2cc[n+](C)cc2)c2ccccc21,.,371,.,.,.,.
CSC1=NSC2=NC(=O)/C(=C/c3coc4ccc(O)cc4c3=O)C(=N)N12,.,177.3,.,.,.,.
Cc1cccc(CC(=O)Nc2sc(C(C)C)cc2C(=O)N2CCOCC2)c1,.,.,.,/,.,.
O=C(CNC(=O)c1ccc(OC(F)F)cc1)Nc1cccc(S(=O)(=O)N2CCCC2)c1,.,.,.,.,.,.
CC(C)CN1C(=O)C(=O)N(CC(=O)NC(C)CCc2ccccc2)C1=O (centres undefined),.,.,/,.,.,.
Cc1cc(C)c(S(=O)(=O)NCC23C=CC(O2)C2C(=O)N(c4ccccc4)C(=O)C23)c(C)c1 (centres undefined),.,.,43,.,.,.
Cc1cccc(C)c1NC(=O)CNC(=O)c1ccc(COc2ccccc2)o1,.,.,.,.,.,.
O=C(Nc1ccncc1)C1CCN(S(=O)(=O)c2cccs2)CC1,.,.,.,.,.,.
CCOC(=O)C1=C(COC(=O)c2ccc3ccccc3c2O)NC(=O)NC1C (centres undefined),.,34.8,.,.,.,.
CCCN1CCN(CCCNC(=O)CN2C(=O)C(CC)Oc3ccccc32)CC1 (centres undefined),.,.,.,.,.,.
Cc1ccc(N2CCN(CCCN3C(=O)C4CCCN4C3=O)CC2)cc1 (centres undefined),.,.,51.7,.,.,.
CCN1C(=O)/C(=C/c2ccc(N3CCCC3)cc2)NC1=S,.,151,.,.,.,.
CN(C(=O)COC(=O)Cc1ccc(Cl)cc1)C1CCCCC1,.,.,/,.,.,.
COCC(C)N1CCC(Oc2cccc(C(=O)NCCc3ccccc3)c2)CC1 (centres undefined),.,.,49,.,.,.
OC(COCCC12CC3CC(CC(C3)C1)C2)CN1CCCC1 (centres undefined),.,.,.,.,.,.
Cc1ccc(CN(Cc2ccccn2)C(=O)Nc2c(F)cccc2F)cc1,.,.,.,.,.,.
O=C(COC(=O)c1cn(-c2ccccc2)nc1-c1ccccc1)Nc1ncc(Cl)cc1Cl,.,.,77,.,.,.
CSCC(C)N1CCC(n2nccc2NC(=O)CCCc2ccccc2)CC1 (centres undefined),.,.,.,.,.,.
CCOc1ccc(NS(=O)(=O)c2ccc3[nH]c(=O)[nH]c3c2)cc1,.,.,.,.,.,.
NC1=NC(=O)/C(=C/c2ccc(OCC(=O)O)cc2)S1,.,.,.,.,.,.
CN(C)CCCNC1CS(=O)(=O)CC1O (centres undefined),.,.,.,.,.,.
Cc1nn(CC(=O)NCCc2ccccc2)c(=O)c2cccn12,.,.,46,.,.,.
Cc1cccc(NC(=O)C2CCCN(C(=O)Nc3ccc(F)cc3)C2)c1 (centres undefined),.,.,44,.,.,.
